MrgX1 agonist = agonists of human MrgX1 receptor; Q96LB2; MrgX1-HEK293 cells, Fluo-4 calcium fluorescence, agonist mode; hits give high values; B-score at 10 µM; 0.44% of 310,000 active;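 active = calcium response B-score plate-corrected fluorescence ratio at least 3 library SD, with starting fluorescence B-score inside 5 SD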
Target sequence (Q96LB2 whole entry, looked up): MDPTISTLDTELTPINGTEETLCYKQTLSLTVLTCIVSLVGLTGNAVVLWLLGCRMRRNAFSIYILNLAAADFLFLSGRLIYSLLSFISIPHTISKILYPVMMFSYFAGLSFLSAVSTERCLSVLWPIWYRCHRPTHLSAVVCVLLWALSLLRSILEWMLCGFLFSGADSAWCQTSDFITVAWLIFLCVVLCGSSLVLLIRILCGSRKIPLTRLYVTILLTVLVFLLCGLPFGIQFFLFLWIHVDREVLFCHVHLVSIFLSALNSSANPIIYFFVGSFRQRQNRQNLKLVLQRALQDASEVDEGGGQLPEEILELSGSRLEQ
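Material: HEK293 cells stably expressing human MrgX1 receptor | Quantity: 15,000 cells per well | Times: Cells plated overnight, dye loaded 0.5 h 37 °C, 0.5 h room temperature | Measured by: Kinetic Fluo-4 NW fluorescence of intracellular calcium | Control set: Positive and negative controls per plate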
RGS4 act = potentiators or activators of RGS4. B-score at 10 µM. 0.92% of 310,000 active. AID 463111. HEK293 M3R/inducible RGS4, carbachol calcium flux Fluo4; hits give low values;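 active = B-score of the integrated calcium signal more than 4 SD below the library mean, with starting fluorescence not abnormally high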;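 also: negative B-score means reduced calcium response which marks RGS4 activation or potentiation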
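Reagent: ECmax carbachol challenge; Test system: M3R-expressing HEK293 line, RGS4 induced by doxycycline; Schedule: overnight RGS4 induction, 30 min dye load 37 °C, 20 min compound RT; Detection: calcium dye Fluo4 fluorescence; Read-out: Agonist-evoked peak-minus-minimum fluorescence over baseline, integrated ratio, B score.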
RGS4 inh = inhibitors of human RGS4; HEK293 M3R/RGS4 inducible, Fluo-4 calcium flux; hits give high values; triggered by carbachol at its EC20; B-score at 10 µM; AID 463165; P49798; 0.45% of 310,000 active;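 active = B-score, a plate-corrected calcium signal, over three deviations above library mean, with baseline fluorescence within five deviations of library mean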;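 also: RGS4 expression induced by doxycycline in cells with stable M3 receptor; B-score is computed from the integrated fluorescence ratio over baseline after carbachol; higher B-score means a larger calcium signal and so more RGS4 inhibition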
Target sequence (P49798 whole entry, looked up): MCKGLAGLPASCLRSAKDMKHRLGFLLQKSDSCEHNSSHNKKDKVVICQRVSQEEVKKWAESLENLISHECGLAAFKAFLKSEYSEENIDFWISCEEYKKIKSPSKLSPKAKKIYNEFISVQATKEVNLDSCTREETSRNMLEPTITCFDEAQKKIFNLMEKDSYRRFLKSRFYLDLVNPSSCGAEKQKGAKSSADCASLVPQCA
MrgX1 PAM = allosterically activates human MrgX1 receptor signaling. Q96LB2. MrgX1-HEK293, Fluo-4 calcium flux, FDSS; hits give high values. B-score at 10 µM. 0.63% of 310,000 active. AID 588675;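 active = plate-corrected calcium response at least 3 library SD above typical, normal starting fluorescence, not activating the receptor alone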;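 also: compound read alongside a low EC10 to EC30 dose of BAM8-22 agonist; peak minus trough fluorescence over baseline measured at the second addition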
MrgX1 antagonist = antagonists of human MrgX1 receptor. Q96LB2. MRGX1-HEK293 calcium flux, Fluo-4, BAM8-22 antagonism; hits give low values. B-score at 10 µM. 1.3% of 310,000 active. AID 588676;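 active = calcium-response B-score plate-corrected more than 3 library SD below zero, starting fluorescence within 5 deviations, no agonist response on first addition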;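 also: peak minus trough fluorescence over baseline after final BAM8-22 challenge near maximal dose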
RGS4 activ val = confirmation of RGS4 activators. shares compounds with RGS4 act. HEK293 M3R/RGS4 inducible, carbachol calcium flux Fluo4. inhibition, % at 10 µM. 89% of 1,100 active;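 active = inhibition above 3 SD of the buffer control wells, cut at about 41% in these data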;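 also: signal is the integrated peak-minus-minimum Fluo4 fluorescence over baseline ratio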
RGS4 act ctr = counter-screen for RGS4 activators: effect in non-induced cells | shares compounds with RGS4 act | HEK293 M3R non-induced RGS4, Fluo4 calcium flux; after carbachol challenge at its EC90 | inhibition, % at 10 µM | 82% of 1,100 active | AID 602283;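 active = inhibition exceeding 3 SD of buffer-only control wells, cut at about 26% in these data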;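 also: percent drop in integrated peak-minus-baseline over baseline Fluo4 ratio after carbachol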
* marks the source's active call; other numbers are inactive results; i = inactive; nt = not tested or not shown; ! = not confirmed by another sample. Sampled rows, rich in hits. Any-hit rate of the full collection: about 3.5%.

SMILES	MrgX1 agonist	RGS4 act	RGS4 inh	MrgX1 PAM	MrgX1 antagonist	RGS4 activ val	RGS4 act ctr
O=c1c2cc(Br)ccc2nc2n1CCCCC2	i	-8.93*	i	i	i	80.0*	30.3*
CCN(CC)C(=O)Cn1cc(C(=O)C(=O)N2CCN(Cc3ccc4c(c3)OCO4)CC2)c2ccccc21	i	i	i	i	i	nt	nt
Cc1ccc(C)c(SCC(=O)N(C)CC(=O)Nc2ccc(N3CCOCC3)cc2)c1	i	i	i	i	i	nt	nt
O=C(CCCC(=O)OCC(=O)c1ccc(Cl)cc1)NC1CCCCC1	i	i	i	i	i	nt	nt
Cc1ccc(NC(=O)N2CCCN(C(=O)OC(C)(C)C)CC2)cc1Cl	i	i	i	i	i	nt	nt
O=C(Nc1ccc2c(c1)OCCO2)c1cccnc1	i	-8.07*	i	i	i	0.0	0.0
CC1CCCCN1CC(=O)Nc1ccc(Oc2ccccc2)cc1 (stereo not given)	i	-9.09*	i	i	i	93.0*	87.3*
CC(=O)N(C)c1ccc(NC(=O)Nc2ccc(Cl)cc2)cc1	i	-8.34*	i	i	i	93.0*	67.8*
COC(=O)Cn1c(=O)n(CCc2ccccc2)c(=O)c2c3c(sc21)CCCC3	i	-7.79*	i	i	i	91.5*	88.8*
COc1ccc(C(=O)NCCC(=O)NCc2cc(=O)n(C)c(=O)n2C)cc1	i	i	i	i	i	nt	nt
COc1cccc(OC)c1OCCNCC1CSc2ccccc2O1 (stereo not given)	i	-8.09*	i	i	i	0.0	0.0
CCOC(=O)c1c(-c2ccc(C)o2)csc1N	i	i	i	i	i	nt	nt
Cc1nc(C)n(CC(=O)N2CCCC(C(=O)c3ccc(C(F)(F)F)cc3)C2)n1 (stereo not given)	i	i	i	i	i	nt	nt
O=C(NCCc1ccccc1)C(c1cccs1)N(C(=O)CCl)c1ccc(Cl)cc1 (stereo not given)	i	-8.1*	i	i	i	50.5*	0.0
O=C(Nc1cccc(-c2nc3ccccc3s2)c1)c1cccs1	i	-8.1*	i	i	i	92.0*	67.3*
CC(C)CC(c1nnnn1Cc1cccs1)N1CCN(c2nc3ccccc3s2)CC1 (stereo not given)	i	-11.5*	i	i	i	92.5*	70.8*
O=c1[nH]c2ccc(NC(=S)Nc3ccc(Cl)cc3)cc2[nH]1	i	i	i	i	i	nt	nt
O=S(=O)(c1ccc(Oc2ccc(F)c(Cl)c2)nc1)N1CCOCC1	i	i	i	i	i	nt	nt
Cc1nc(N2CCN(c3ccccc3O)CC2)c2c(-c3ccccc3)csc2n1	i	-11.3*	i	i	i	89.5*	33.8*
Cc1ccc(/C=C/S(=O)(=O)Nc2ccc(C)cc2)cc1	i	-9.76*	i	i	i	90.0*	44.3*
O=[N+]([O-])c1cccc(-c2ccc(/C=N/Nc3nc(N4CCCCC4)nc(N4CCCCC4)n3)o2)c1	i	-12.6*	i	i	i	81.0*	83.8*
Cc1ccccc1OCC(=O)NC(=S)Nc1ccccc1N1CCN(S(C)(=O)=O)CC1	i	-9.1*	i	i	i	62.0*	0.0
COc1ccccc1C(CNC(=O)C(C)(C)Oc1ccc(Cl)cc1)N1CCCC1 (stereo not given)	i	-8.85*	i	i	i	89.5*	25.8*
Cc1ccc(N=Nc2c(N)n[nH]c2N)cc1	i	i	i	i	i	nt	nt
COc1ccc(-c2nn(-c3ccccc3)cc2C(=O)Nc2nccs2)cc1	i	-8.72*	i	i	i	68.0*	0.0
SMILES	MrgX1 agonist	RGS4 act	RGS4 inh	MrgX1 PAM	MrgX1 antagonist	RGS4 activ val	RGS4 act ctr
CCCC[C@@H]1CNCCN1CCc1cc(C(F)(F)F)cc(C(F)(F)F)c1	i	-7.88*	i	i	i	93.0*	85.8*
Nc1c(C(=O)N2CCOCC2)sc2nc(N3CCOCC3)c3c(c12)CCCC3	i	i	i	i	i	nt	nt
Cc1ccccc1OCc1n(CC(=O)OC2CC(C)CCC2C(C)C)c2ccccc2[n+]1C (stereo not given)	i	-13.1*	i	i	-7.21*	91.5*	90.8*
CC1(C)C(C(=O)OCC(Cl)(Cl)Cl)N2C(=O)C(NC(=O)Cc3ccccc3)C2S1=O (stereo not given)	i	i	i	i	i	nt	nt
CC(=O)C(C(C)=O)C(c1ccccc1)c1nc2ccccc2[nH]c1=O (stereo not given)	i	i	i	i	i	nt	nt
Cc1ccc(NC(=O)N2CCC(NC(=O)c3cccc(F)c3)CC2)cc1	i	i	i	i	i	nt	nt
CCOC(=O)[C@H]1[C@H]2COc3ccc(OC)cc3[C@@H]2N2C(=O)c3ccccc3NC(=O)[C@@]12C	i	nt	nt	i	i	nt	nt
Cc1ccccc1CC1(CO)CCCN(C(=O)c2ccc3ncccc3c2)C1 (stereo not given)	i	-10.4*	i	i	i	62.0*	83.8*
O=C(O)c1ccc(NC(CSCc2cccc(F)c2)C(=O)O)c([N+](=O)[O-])c1 (stereo not given)	i	i	i	i	i	nt	nt
CC(C)C(=O)N(Cc1ccc(F)cc1)Cc1nc2ccccc2c(=O)[nH]1	i	i	i	i	i	nt	nt
O=C1NC2CCc3nc4ccccc4c(=O)n3C2=Nc2ccccc21 (stereo not given)	i	-9.75*	i	i	i	0.0	0.0
CC(C)CCn1c(O)c(N=NC(=O)Cn2ccc(C(F)(F)F)n2)c2ccccc21	i	-15.4*	i	i	i	44.5*	83.8*
Cc1ccccc1-c1n[nH]c(=S)n1/N=C/C=C/c1ccco1	i	-8*	i	i	i	89.0*	43.8*
C#CC[N+]1(CC#Cc2ccccc2)CCCCC1	i	i	i	i	i	nt	nt
O=C(c1cnn2c(C(F)(F)F)cc(-c3ccccc3)nc12)N1CCCCC1c1cccnc1 (stereo not given)	i	i	i	i	i	nt	nt
Cn1c(=O)n(CCC(=O)O)c2ccccc21	i	i	i	i	i	nt	nt
CCOc1cnc(-c2c(-c3c(Cl)cccc3Cl)noc2C)o1	i	-8.54*	i	i	i	90.0*	61.3*
